Experimental data as given in ChEMBL document CHEMBL1811865, “NSAID-derived γ-secretase modulation requires an acidic moiety on the carbazole scaffold” (Bioorg Med Chem, 2011).
Activity calls are given as the source filed them. The rule behind the calls is not given here.

Tests used:
[1] = test system: H4; experiment: Cytotoxicity against human H4 cells assessed as cell viability at 80 uM by MTS assay; type: cell-based; conditions: h4, 80 µM
Summary of the method: (§1)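 Viability of H4 APPΔ9 cells was read by a colorimetric cell proliferation assay based on bioreduction of MTS (Owen's reagent) to formazan.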

[2] = target: T1, Gamma-secretase (Homo sapiens) (UniProt Q96BI3+Q9NZ42+Q8WW43+P49768+Q92542+P49810); experiment: Modulation of gamma-secretase activity in human H4 cells expressing APP695 assessed as increase in amyloid beta38 production at 100 uM after 20 to 24 hrs by liquid phase electrochemiluminescence assay; type: cell-based
Summary of the method: (§2)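 Aβ-lowering assay in H4 APPΔ9 cells. Secreted Aβ isoforms (Aβ38, Aβ40, Aβ42) were quantified by liquid phase electrochemiluminescence (LPECL). Dose-response testing was capped at 100 μM to avoid micelle formation by the amphiphilic acids. EC50 values were derived from the curves, and the response at 100 μM was reported where EC50 could not be determined.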

[3] = target: T1, Gamma-secretase (Homo sapiens); experiment: Modulation of gamma-secretase activity in human H4 cells expressing APP695 assessed as increase in amyloid beta40 production at 100 uM after 20 to 24 hrs by liquid phase electrochemiluminescence assay; type: cell-based; summary of the method: as §2
[4] = target: Gamma-secretase; experiment: Modulation of gamma-secretase activity in human H4 cells expressing APP695 assessed as increase in amyloid beta42 production after 20 to 24 hrs by liquid phase electrochemiluminescence assay; type: cell-based; summary of the method: as §2
[5] = test system: Mus musculus; experiment: Antialzheimer activity in APP Swedish mutant transgenic C57/BLg mouse assessed as change in amyloid beta42 level in brain at 10 mg/kg, po after 5 hrs; type: functional, organism-based; design: dose 10 mg/kg
[6] = Ratio of AUC in brain to AUC in plasma in APP Swedish mutant transgenic C57/BLg mouse at 10 mg/kg, po after 5 hrs; conditions: in vivo
[7] = target: Gamma-secretase; experiment: Modulation of gamma-secretase activity in human H4 cells expressing APP695 assessed as increase in amyloid beta40 production after 20 to 24 hrs by liquid phase electrochemiluminescence assay; type: cell-based; summary of the method: as §2
[8] = test system: H4; experiment: Cytotoxicity against human H4 cells assessed as cell viability by MTS assay; type: cell-based; summary of the method: as §1
[9] = target: Gamma-secretase; experiment: Modulation of gamma-secretase activity in human H4 cells expressing APP695 assessed as increase in amyloid beta38 production after 20 to 24 hrs by liquid phase electrochemiluminescence assay; type: cell-based; summary of the method: as §2
[10] = test system: H4; experiment: Cytotoxicity against human H4 cells assessed as cell viability at 20 uM by MTS assay; type: cell-based; conditions: h4, 20 µM; summary of the method: as §1
[11] = Ratio of AUC in plasma to AUC in cerebrospinal fluid in rat; type: ADME, CSF/Plasma; conditions: in vivo
[12] = test system: H4; experiment: Cytotoxicity against human H4 cells assessed as cell viability at 160 uM by MTS assay; type: cell-based; conditions: h4, 160 µM; summary of the method: as §1

| SMILES | Activity [2] | Activity [3] | IC50 [4] | Activity [8] | also measured |
| --- | --- | --- | --- | --- | --- |
| CCCCCCCCn1c2ccccc2c2cc(C=O)c(OCC(=O)O)cc21 | inactive | inactive | 32 µM |  | Activity [1]: Toxic |
| CCCCCCCCn1c2ccccc2c2ccc(OCC(=O)OCC)cc21 | inactive | inactive | 31 µM |  |  |
| CCCCCCCCn1c2ccccc2c2cc(CCC(=O)O)c(OCC(=O)O)cc21 | inactive | inactive | > 80 µM |  |  |
| CCCCCCCCCCn1c2ccc(Cl)cc2c2ccc(C(C)C(=O)O)cc21 (configuration not stated) |  |  |  |  | Activity [5]: inactive; Ratio AUC [6]: < 0.1 |
| CCCCCCCCn1c2ccccc2c2ccc(OCCN)cc21 |  |  |  | Non-toxic | IC50 [7]: > 80 µM; EC50 [4]: > 80 µM; IC50 [9]: > 80 µM |
| CCCCCCCCn1c2ccc(Cl)cc2c2ccc(C(C)C(=O)O)cc21 (configuration not stated) |  |  | 6.9 µM |  | IC50 [7]: > 40 µM; IC50 [9]: 100 µM |
| CCCCCCCCn1c2ccccc2c2ccc(OC(C)(C)C(=O)O)cc21 |  |  | > 40 µM |  | IC50 [7]: > 40 µM; Activity [1]: Toxic; EC50 [9]: > 40 µM |
| CCCCCCCCn1c2ccccc2c2cc(C=O)c(OCC(=O)OC)cc21 | inactive | inactive | 89 µM | Non-toxic |  |
| CCCCCCCCn1c2ccc(Cl)cc2c2ccc(C(C)CO)cc21 (configuration not stated) | inactive | inactive |  |  | Activity [1]: Toxic; EC50 [4]: 21 µM |
| CCCCCCCCn1c2ccccc2c2ccc(OC3=C(O)C(Cc4ccccc4)N(Cc4ccc5c(c4)OCO5)C3=O)cc21 (configuration not stated) |  |  | 24 µM |  | IC50 [7]: 32 µM; Activity [1]: Toxic; IC50 [9]: 31 µM |
| CCCCCCCCn1c2ccccc2c2ccc(OCCO)cc21 | inactive | inactive | > 40 µM | Non-toxic |  |
| CCCCCCCCn1c2ccccc2c2ccc(OCC(=O)OC(C)C)cc21 | inactive | inactive |  |  | EC50 [4]: 49 µM |
| CCCCCCCCn1c2ccccc2c2ccc(OCC(=O)OCC(C)C)cc21 | inactive | inactive | > 80 µM | Non-toxic |  |
| CCCCCCCCn1c2ccccc2c2ccc(OCCNC=O)cc21 | inactive | inactive | > 80 µM | Non-toxic |  |
| CCCCCCCCn1c2ccc(Cl)cc2c2ccc(C(C)C(=O)OCC)cc21 (configuration not stated) | inactive | inactive |  |  | EC50 [4]: 21 µM |
| CCCCCCCCn1c2ccccc2c2ccc(OCCS(=O)(=O)O)cc21 | inactive | inactive | > 80 µM |  |  |
| CCCCCCCCn1c2ccccc2c2ccc(OCCN(C)C)cc21 | inactive | inactive |  |  | Activity [10]: Toxic; EC50 [4]: > 10 µM |
| CCCCCCCCn1c2ccccc2c2ccc(OCC#N)cc21 |  |  | 252 µM |  | IC50 [7]: 105 µM; IC50 [9]: 74 µM |
| CCCCCCCCn1c2ccc(Cl)cc2c2ccc(C(C)C(=O)OC)cc21 (configuration not stated) | inactive | inactive |  |  | EC50 [4]: 15 µM |

| SMILES | Activity [2] | Activity [3] | IC50 [4] | Activity [8] | also measured |
| --- | --- | --- | --- | --- | --- |
| CCCCCCCCn1c2ccccc2c2ccc(OCCP(=O)(OCC)OCC)cc21 | inactive | inactive |  |  | Activity [1]: Toxic; EC50 [4]: 13 µM |
| CCCCCCCCn1c2ccccc2c2ccc(Oc3ccccc3C(=O)O)cc21 |  |  | 38 µM | Non-toxic | IC50 [7]: > 80 µM; EC50 [9]: 23 µM |
| CC(C(=O)O)c1ccc(-c2ccccc2)c(F)c1 (configuration not stated) [FLURBIPROFEN] |  |  |  |  | Ratio AUC [11]: 5.31 |
| CCCCCCCCn1c2ccccc2c2ccc(OCC(N)=O)cc21 | inactive | inactive | 104 µM |  | Activity [12]: Toxic |
| CCCCCCCCn1c2ccccc2c2ccc(OCC(=O)O)cc21 |  |  | 19 µM |  | EC50 [9]: 24 µM |
| CCCCCCCCn1c2ccccc2c2ccc(OCCC(=O)O)cc21 |  |  | > 80 µM | Non-toxic | IC50 [7]: > 80 µM; EC50 [9]: > 80 µM |
| CCCCCCCCn1c2ccccc2c2ccc(OCC(=O)OC(C)(C)C)cc21 | inactive | inactive |  | Non-toxic | EC50 [4]: 19 µM |
| CCCCCCCCn1c2ccccc2c2ccc(OCC(O)C(F)(F)F)cc21 (configuration not stated) | inactive | inactive |  |  | EC50 [4]: 12 µM |
| CCCCCCCCn1c2ccccc2c2cc(CO)c(OCCO)cc21 | inactive | inactive | 80 µM |  |  |
| CCCCCCCCn1c2ccccc2c2ccc(OC3=C(O)CNC3=O)cc21 |  |  | 28 µM | Non-toxic | IC50 [7]: 72 µM; EC50 [9]: 8 µM |
| CCCCCCCCn1c2ccc(Cl)cc2c2ccc(C(C)C(=O)NS(C)(=O)=O)cc21 (configuration not stated) | inactive | inactive |  |  | EC50 [4]: 32 µM |
| CCCCCCCCn1c2ccc(Cl)cc2c2ccc(CC)cc21 | inactive | inactive |  |  | EC50 [4]: 50 µM |
| CCCCCCCCn1c2ccccc2c2ccc(OC3=C(O)COC3=O)cc21 |  |  | 37 µM | Non-toxic | IC50 [7]: > 80 µM; EC50 [9]: 21 µM |
| CCCCCCCCn1c2ccccc2c2ccc(OCCN(C(=O)C(F)(F)F)C(=O)C(F)(F)F)cc21 | inactive | inactive | > 80 µM | Non-toxic |  |
| CCCCCCCCn1c2ccccc2c2ccc(O)cc21 | inactive | inactive | > 80 µM |  |  |
| CCCCCCCCn1c2ccccc2c2ccc(OCc3nn[nH]n3)cc21 |  |  | 113 µM |  | IC50 [7]: 102 µM; IC50 [9]: 165 µM |
| CCCCCCCCn1c2ccccc2c2ccc(OCC(=O)OC)cc21 | inactive | inactive | 27 µM | Non-toxic |  |
| CCCCCCCCn1c2ccc(Cl)cc2c2ccc(C(C)C(=O)OCc3ccccc3)cc21 (configuration not stated) | inactive | inactive | > 80 µM | Non-toxic |  |
